Bioassay records deposited in PubChem by several laboratories.
SENP1 FRET inh: human SENP1 catalytic domain inhibitors, primary screen, biochemical, FRET, uHTS; Sentrin-specific protease 1 (Homo sapiens), Q9P0U3; recombinant SENP1 catalytic domain, CyPet-SUMO1-YPet FRET cleavage; inhibition, % at 10 µM; 360,000 tested, 0.21% active; AID 624204, 2012;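 active means inhibition at least 30% at 10 µM, raw YFP signal under a set limit, fluorescence ratio 0.5 to 1.5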
Target sequence (Q9P0U3 419-644 limits assumed): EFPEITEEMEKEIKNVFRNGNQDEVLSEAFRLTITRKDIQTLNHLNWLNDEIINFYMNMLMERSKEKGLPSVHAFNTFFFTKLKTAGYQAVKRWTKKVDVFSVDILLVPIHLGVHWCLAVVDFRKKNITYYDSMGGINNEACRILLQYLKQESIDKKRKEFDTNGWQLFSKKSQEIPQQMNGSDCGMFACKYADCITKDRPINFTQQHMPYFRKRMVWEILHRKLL
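Material: hSENP1 catalytic domain, recombinant; medium: Tris pH 8 with BME, BSA, NP40 and catalase; compound: single concentration of 10 µM compound, 0.5% DMSO final; technique: FRET read of cyan and yellow fluorescence; timing: 50 min enzyme reaction, room temperature, light-protected; reagent: SFCypet-SUMO1-SFYpet substrate at 25 nM; control set: no-enzyme low, enzyme-DMSO high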
SENP6 inh: SENP6 protease inhibitors, primary screen, biochemical, luminescence, uHTS. Recombinant SENP6 catalytic domain, aminoluciferin luminescence. Sentrin-specific protease 6 (Homo sapiens), Q9GZR1. inhibition, % at 10 µM. 330,000 tested, 1.8% active;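 active means inhibition above about 50% at the single tested dose, limit read from the data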
HSP90 refold inh: HSP90 inhibitors, primary screen, cell lysate, luminescence; Heat shock protein HSP 90 (rabbit reticulocyte lysate; luciferase refolding); Rabbit reticulocyte lysate, luciferase refolding luminescence, 3 h; inhibition, % at 5.6 µM; 290,000 tested, 0.91% active; AID 1789, 2009;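 active means inhibition above the screen-wide mean plus 3 SD, computed separately per campaign, cut at about 16% in these data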;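 further: inhibitors lower the luminescence because luciferase stays unfolded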
SENP7 block: SENP7 protease inhibitors, primary screen, biochemical, luminescence, uHTS; Sentrin-specific protease 7 (Homo sapiens), Q9BQF6; recombinant SENP7, Z-RLRGG-aminoluciferin luminescence, 40 min; inhibition, % at 5 µM; 330,000 tested, 1.5% active;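 active means inhibition above about 50% at the single test dose, limit read from the data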
SENP8 block-1: SENP8 protease inhibitors, primary screen, biochemical, luminescence; purified SENP8, Z-RLRGG-aminoluciferin cleavage; inhibition, % at 10 µM; 330,000 tested, 1.2% active; in the data active means inhibition above about 50%
SENP8 block-2: human SENP8 protease inhibitors, primary screen, biochemical, fluorescence, Nedd8 protein substrate, uHTS; Sentrin-specific protease 8 (Homo sapiens), Q96LD8; recombinant SENP8; inhibition, % at 20 µM; 360,000 tested, 0.64% active; AID 602440, 2012; in the data active means inhibition mostly above about 40%, no sharp cut-off; inactive means mostly below about 27%
SENP8 confirm: SENP8 protease inhibitors, retest, confirmation, biochemical, luminescence, single concentration. 6,200 tested, 40% active. Recombinant SENP8, Z-RLRGG-aminoluciferin luminescence, 60 min. shares compounds with SENP7 block. inhibition, % at 12.5 µM;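 active means mean inhibition across replicates above about 50%, limit read from the data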
SENP6 conf: SENP6 protease inhibitors, confirmation, biochemical, luminescence, single concentration. AID 488915, 2010. recombinant SENP6, Z-RLRGG-aminoluciferin luminescence. 6,200 tested, 58% active. inhibition, % at 12.5 µM. shares compounds with SENP7 block
SENP7 confirm: SENP7 protease inhibitors, retest, confirmation, biochemical, luminescence, single concentration; shares compounds with SENP7 block; inhibition, % at 12.5 µM; 6,200 tested, 69% active; recombinant SENP7, Z-RLRGG-aminoluciferin luminescence, 40 min
Casp3 select: caspase-3 protease inhibitors, confirmation, selectivity assay for SENP inhibitor project, biochemical, single concentration; shares compounds with SENP7 block; purified caspase-3, Z-DEVD-aminoluciferin luminescence, 60 min; inhibition, % at 12.5 µM; 6,200 tested, 60% active;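 active means mean inhibition above about 50%, limit read from the data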
Target sequence (P42574 28-227 limits assumed): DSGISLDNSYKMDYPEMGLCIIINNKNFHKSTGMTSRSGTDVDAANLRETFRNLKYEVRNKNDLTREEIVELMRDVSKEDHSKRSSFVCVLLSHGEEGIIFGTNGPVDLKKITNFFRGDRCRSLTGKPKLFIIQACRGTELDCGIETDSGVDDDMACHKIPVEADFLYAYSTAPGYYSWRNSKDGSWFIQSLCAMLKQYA
SENP luc ctr: counter-screen for SENP inhibitors: luminescence interference; shares compounds with SENP7 block; Pre-incubated SENP8/Z-RLRGG-aminoluciferin, luciferase luminescence interference; inhibition, % at 12.5 µM; 6,200 tested, 39% active;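 active means mean inhibition above about 50% when retested at one dose, limit read from the data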
Numbers stand for hits; n = inactive; x = no result given. Shown are actives, neighbours in structure and some others; about 2.9% of the full set was active somewhere.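 How the source made its calls, unless noted: active means mean inhibition above about 50% in the one-dose retest (limit read from the data); inactive means the rest.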

SMILES | SENP1 FRET inh | SENP6 inh | HSP90 refold inh | SENP7 block | SENP8 block-1 | SENP8 block-2 | SENP8 confirm | SENP6 conf | SENP7 confirm | Casp3 select | SENP luc ctr
COc1ccc(C(=O)Nc2nc3ccccc3c(=O)[nH]2)cc1 | n | 54 | n | n | n | n | n | n | 59 | 72 | n
O=C(Nc1ccc(NC(=O)c2ccco2)cc1)c1ccco1 | n | n | n | n | n | n | x | x | x | x | x
O=c1ccc(-c2ccc([N+](=O)[O-])cc2)nn1-c1ccccc1 | n | n | n | n | n | n | x | x | x | x | x
CC(=O)c1ccc(OCCCC(=O)N2CCN(S(=O)(=O)c3ccc(C(C)C)cc3)CC2)cc1 | n | n | x | n | n | n | x | x | x | x | x
Cc1ccc(O)c(N=Nc2ccccc2)n1 | n | 93 | x | 100 | 95 | n | 95 | 98 | 103 | 96 | 62
CN(CC(=O)NCCCc1ccccc1)S(=O)(=O)c1ccc(Br)cc1 | n | n | n | n | n | n | x | x | x | x | x
CCOc1ccccc1Nc1nc2ccccc2n1C(C)C | n | n | n | n | n | n | x | x | x | x | x
CN(C(=O)c1cncc(Br)c1)C1C2CC3CC(C2)CC1C3 (centres undefined) | n | n | n | n | n | n | x | x | x | x | x
N#CCC(=O)Nc1ccc(C(=O)OCC(=O)N2CCN(C(=O)c3ccco3)CC2)cc1 | n | n | x | n | n | n | x | x | x | x | x
CN(C(=O)c1ccc(-c2ccccc2)cc1)C1CCCCC1 | n | 61 | x | n | n | n | n | n | n | n | n
O=C(/C=C/c1cccc(Br)c1)c1ccc2c(c1)OCO2 | n | 76 | n | n | n | n | n | n | n | n | n
COc1cc(NCc2ccccc2O)c2ncccc2c1 | n | n | n | n | n | n | x | x | x | x | x
C[C@H](CO)N1C[C@H](C)[C@@H](CN(C)C(=O)Nc2ccc(C(F)(F)F)cc2)Oc2c(NS(=O)(=O)c3ccccc3)cccc2C1=O | n | n | x | n | n | n | x | x | x | x | x
O=c1cc(-c2ccc3c(c2)OCCO3)oc2ccc(Cl)cc12 | n | n | n | 91 | n | n | n | n | n | n | n
COc1cccc2sc3cc(NCc4ccc5c(c4)OCO5)ccc3c(=O)c12 | n | n | x | 58 | n | n | n | n | n | n | n
COc1ccc(NC(=O)/C(C#N)=C/c2ccc(-c3ccccc3C(=O)O)o2)cc1 | n | n | n | n | n | n | x | x | x | x | x
CC(O)(c1cccc(F)c1)c1nc(-c2ccoc2)cs1 (centres undefined) | n | x | x | x | x | n | x | x | x | x | x
CCc1cccc(C)c1NC(=O)CCCN1C(=O)CN(C)C1=O | n | n | x | n | n | n | x | x | x | x | x
CCN(c1ccccc1)S(=O)(=O)c1ccc(Cl)c(C(=O)NCc2ccco2)c1 | n | n | x | n | n | n | x | x | x | x | x
